Here are results for 23 molecules from ChEMBL document CHEMBL1124354, “Potential antiatherosclerotic agents. 6. Hypocholesterolemic trisubstituted urea analogues” (J Med Chem, 1989).

Test [1] concerns the target T1, Sterol O-acyltransferase 1 (Rattus norvegicus) (UniProt O70536).
T1 sequence (whole entry): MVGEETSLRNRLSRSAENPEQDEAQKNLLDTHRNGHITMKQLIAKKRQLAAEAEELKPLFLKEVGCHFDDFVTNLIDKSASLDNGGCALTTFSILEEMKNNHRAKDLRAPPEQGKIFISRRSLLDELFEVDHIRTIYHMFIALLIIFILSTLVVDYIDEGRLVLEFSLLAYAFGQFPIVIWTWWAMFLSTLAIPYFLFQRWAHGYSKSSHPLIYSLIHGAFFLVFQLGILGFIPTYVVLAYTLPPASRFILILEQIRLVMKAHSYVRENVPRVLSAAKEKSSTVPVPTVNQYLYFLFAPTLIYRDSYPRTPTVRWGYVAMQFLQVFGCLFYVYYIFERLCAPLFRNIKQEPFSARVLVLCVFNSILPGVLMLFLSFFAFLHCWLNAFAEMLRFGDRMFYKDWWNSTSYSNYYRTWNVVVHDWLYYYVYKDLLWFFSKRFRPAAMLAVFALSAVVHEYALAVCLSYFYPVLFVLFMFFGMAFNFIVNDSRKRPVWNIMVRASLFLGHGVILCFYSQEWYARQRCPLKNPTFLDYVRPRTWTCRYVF
Description: In vitro percentage inhibition againstAcyl coenzyme A:cholesterol acyltransferase derived from rat adrenals. The settings on record: concentration not given here. The essentials:
(§1)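 Rat adrenal 1000g supernatant (microsomal ACAT) in 0.2 M KH2PO4 pH 7.4 with BSA; test compound at final 5.2 µg/mL, preincubated 37 °C 10 min; [14C]oleoyl-CoA (0.4 µCi) added, 37 °C 30 min. Cholesteryl ester separated by TLC, scintillation counted; mean percent inhibition against compound-free control.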

For test [2], the target named is T1, Sterol O-acyltransferase 1 (Rattus norvegicus). Description: Liver hypolipidemic activity in rats. In kind it is functional. The procedure, abridged:
(§2)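 Male CD-1 Sprague-Dawley rats, 140–150 g, fed 1% cholesterol/0.5% cholic acid diet with compound admixed at 0.01% (about 10 mg/kg/day) for 7 days. Serum and liver cholesterol measured by Technicon autoanalyzer methods; expressed as percent of control.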

The target is the same in test [3]. Description: In vitro percentage inhibition against Acyl coenzyme A:cholesterol acyltransferase derived from rat adrenals. The arrangement: concentration or dose not given beside the values. The settings on record: concentration not given here. The essentials: as §1
The target is the same in test [4]. As to the kind of experiment: Serum hypolipidemic activity in rats. In kind it is functional. The essentials:
as §2

Test [5] addresses T2, Sterol O-acyltransferase 1 (Rattus norvegicus, UniProt O70536).
T2 sequence (O70536 whole entry): T1 sequence (whole entry)
As to the kind of experiment: In vitro inhibitory concentration against Acyl coenzyme A:cholesterol acyltransferase derived from rat adrenals. The essentials: (§3)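 Rat adrenal homogenate in 0.2 M KH2PO4 buffer pH 7.4, 1000g supernatant (microsomal fraction) as enzyme; preincubated with BSA and test compound at graded concentrations, 37 °C 10 min, then [14C]oleoyl-CoA 0.4 µCi, 37 °C 30 min. Lipids extracted, cholesteryl ester isolated by TLC and counted. Triplicate tubes per concentration; IC50 by linear regression of means.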

Test [6] deals with Oryctolagus cuniculus. Description: Compound was evaluated for rabbit serum cholesterol level at dose 11 mg/kg per day on day 35. It counts as functional. The essentials: (§4)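 Male New Zealand rabbits (2.5–3.0 kg) on rabbit pellets with 0.4% cholesterol and peanut oil for one week, then bled and grouped by plasma sterol. Drug mixed in diet (6% peanut oil) at 0.25, 0.075 or 0.025% for five weeks, about 109.6, 34.5 or 11.2 mg/kg/day. Dietary cholesterol adjusted weekly (0.30–0.35%). Aortic balloon denudation on day 7 of dosing.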

The test system of test [7] is Oryctolagus cuniculus. As to the kind of experiment: Compound was evaluated for rabbit serum cholesterol level at dose 11 mg/kg per day on day 0. It counts as functional. The essentials: as §4
Test [8] concerns the target T2, Sterol O-acyltransferase 1. As to the kind of experiment: In vitro inhibitory concentration against acyl coenzyme A:cholesterol acyltransferase derived from rat adrenals. The essentials: as §3
Test [9] has as its system Oryctolagus cuniculus. As to the kind of experiment: Compound was evaluated for rabbit serum cholesterol level at dose 35 mg/kg per day on day 0. In kind it is functional. The essentials: as §4
The test system of test [10] is Oryctolagus cuniculus. Description: Compound was evaluated for rabbit serum cholesterol level at dose 35 mg/kg per day on day 7. It counts as functional. The procedure, abridged: as §4
The subject of test [11] is Oryctolagus cuniculus. As to the kind of experiment: Compound was evaluated for rabbit serum cholesterol level at dose 35 mg/kg per day on day 21. In kind it is functional. The essentials:
as §4

The subject of test [12] is Oryctolagus cuniculus. Description: Compound was evaluated for rabbit serum cholesterol level at dose 110 mg/kg per day on day 0. In kind it is functional. The procedure, abridged: as §4
The test system of test [13] is Oryctolagus cuniculus. Description: Compound was evaluated for rabbit serum cholesterol levels for a dose of 110 mg/kg per day on day 21. In kind it is functional. The essentials:
as §4

Test [14] deals with T1, Sterol O-acyltransferase 1 (Rattus norvegicus). As to the kind of experiment: (§5) In vitro percentage inhibition against acyl coenzyme A:cholesterol acyltransferase derived from rat adrenals. The settings on record: concentration not given here. More on the design: concentration or dose not given beside the values. The procedure, abridged:
as §1

Test [15] deals with Oryctolagus cuniculus. Description: Compound was evaluated for rabbit serum cholesterol level at dose 11 mg/kg per day on day 21. In kind it is functional. The essentials: as §4
The test system of test [16] is Oryctolagus cuniculus. Description: Compound was evaluated for rabbit serum cholesterol level at dose 110 mg/kg per day on day 35. In kind it is functional. The procedure, abridged: as §4
Test [17] concerns Oryctolagus cuniculus. As to the kind of experiment: Compound was evaluated for rabbit serum cholesterol level at dose 35 mg/kg per day on day 35. It counts as functional. The essentials: as §4
In test [18] the test system is Oryctolagus cuniculus. Description: Compound was evaluated for rabbit serum cholesterol level at dose 110 mg/kg per day on day 7. In kind it is functional. The essentials:
as §4

Test [19] concerns Oryctolagus cuniculus. Description: Compound was evaluated for rabbit serum cholesterol level at dose 11 mg/kg per day on day 7. In kind it is functional. The procedure, abridged:
as §4

The target of test [20] is T1, Sterol O-acyltransferase 1 (Rattus norvegicus). The test is described as §5. The settings on record: concentration not given here. The procedure, abridged:
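Rat adrenals homogenized in 0.2 M KH2PO4 (pH 7.4), spun at 1000g for 15 min at 5 °C; supernatant used as enzyme. Preincubated with BSA and test compound (final 5.2 µg/mL) at 37 °C for 10 min, then [14C]oleoyl-CoA (0.4 µCi) added for 30 min at 37 °C. Cholesteryl ester isolated by TLC and counted. Mean percent inhibition versus control without compound.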

In test [21] the target is T2, Sterol O-acyltransferase 1. As to the kind of experiment: In vitro inhibitory concentration against ACAT derived from rat adrenals. The procedure, abridged: as §3
The target in test [22] is T1, Sterol O-acyltransferase 1 (Rattus norvegicus). As to the kind of experiment: In vitro percentage inhibition against ACAT derived from rat adrenals. The settings on record: concentration not given here. The procedure, abridged:
as §1

The target is the same in test [23]. As to the kind of experiment: In vitro percentage inhibition against Acyl coenzyme A:cholesterol acyltransferase derived from rat adrenals. The settings on record: concentration not given here.

Molecule `O=C(Nc1ccc([N+](=O)[O-])cc1)N(Cc1ccccc1)Cc1ccccc1` displayed an inhibition in test [1] of 52%.
In the case of `Cc1cc(Cl)ccc1NC(=O)N(Cc1ccccc1)Cc1ccccc1`, the LS in [2] came to 26%. Moreover, the inhibition in [3] was found to be 63%. The molecule also had an SS in [4] of 53%. In test [5], this molecule had an IC50 of 3.37 µM.
For the molecule `CCCCN(Cc1ccccc1)C(=O)Nc1ccc(C)cc1C`, the SC with Oryctolagus cuniculus [6] came to 722 mg/dL; in the test on Oryctolagus cuniculus [7], 307 mg/dL; in the test with Oryctolagus cuniculus [9], 270 mg/dL; in the test on Oryctolagus cuniculus [10], 255 mg/dL; in the test on Oryctolagus cuniculus [11], 357 mg/dL; in the test on Oryctolagus cuniculus [12] it was 278 mg/dL. The SC is 343 mg/dL in the test on Oryctolagus cuniculus [13]; 556 mg/dL in the test on Oryctolagus cuniculus [15]; 405 mg/dL in the test on Oryctolagus cuniculus [16]; 488 mg/dL in the test with Oryctolagus cuniculus [17]; 230 mg/dL with Oryctolagus cuniculus [18]; 340 mg/dL in the test on Oryctolagus cuniculus [19]. In [8], this molecule gave a concentration for half-maximal inhibition (IC50) of 4.8 µM. Besides, in [2], the LS came out at 75%. In test [14], this molecule had an inhibition of 91%. Moreover, the SS in test [4] was found to be 70%.
Turning to `Cc1c(Cl)cccc1NC(=O)N(Cc1ccccc1)Cc1ccccc1`, the inhibition in test [3] is 84%. The IC50 in [5] is 8.39 µM.
The molecule `O=C(Nc1cccc(C(F)(F)F)c1)N(Cc1ccccc1)Cc1ccccc1` registered an inhibition in test [3] of 94%. In test [5], this molecule gave a half-maximal inhibitory concentration (IC50) of 2.89 µM.
For the molecule `CCCCN(CCCC)C(=O)Nc1ccc(OCC)cc1`, the inhibition in test [20] came to 79%.
For `CCCCN(Cc1ccccc1)C(=O)Nc1ccc(Cl)cc1C`, the LS in test [2] turned out to be 62%. Besides, the SS in test [4] came out at 72%. This molecule also showed a half-maximal inhibitory concentration (IC50) in test [5] of 7.65 µM.
In turn, `CCCCCCCN(Cc1ccco1)C(=O)Nc1c(Cl)cc(Cl)cc1Cl` gave an LS in test [2] of 34%. This molecule came in with an inhibition in test [3] of 96%. Besides, in test [4], the SS worked out at 37%. This molecule had an IC50 in [5] of 0.407 µM.
For `CCCCCCCN(Cc1cccs1)C(=O)Nc1cc(Cl)c(Cl)cc1Cl`, the LS in test [2] was determined as 28%. The molecule also returned an SS in test [4] of 56%. This molecule also gave an IC50 in [5] of 0.484 µM.
Molecule `CCCCN(C(=O)Nc1ccc(C)cc1C)c1ccccc1` registered an LS in [2] of 107%. Besides, the 50% inhibitory concentration (IC50) in test [21] is 21.4 µM. Besides, in test [22], the inhibition is 70%. Besides, the SS in test [4] amounted to 99%.
In turn, `CCCCCCCN(Cc1cccs1)C(=O)Nc1cc(C)c(C)cc1C` returned an LS in [2] of 25%. This molecule had an IC50 in test [21] of 1.45 µM. This molecule came in with an SS in test [4] of 54%.
In test [2], `Cc1ccc(NC(=O)N(Cc2ccccc2)Cc2ccccc2)cc1Cl` yielded an LS of 97%. The inhibition in test [3] is 94%. Further, the SS in [4] was 84%. The molecule also showed an IC50 in test [5] of 18.9 µM.
Taken in the same sequence, the figures for `CCCCCCCN(CCCCCCC)C(=O)Nc1ccc(C)cc1C` were 15%, 91%, 65% and 0.721 µM.
Regarding `O=C(Nc1cc(Cl)cc(Cl)c1)N(Cc1ccccc1)Cc1ccccc1`, the inhibition in test [3] turned out to be 86%. For the same molecule, the half-maximal inhibitory concentration (IC50) in [5] is 3.97 µM.
Consider `Cc1cc(C)c(NC(=O)N(Cc2ccccc2)Cc2ccccc2)c(C)c1`, for which the LS in test [2] is 28%. Further, in [3], the inhibition came out at 37%. Besides, in test [4], the SS is 32%. Moreover, in test [5], inhibition was half-maximal at 3.74 µM (IC50).
In test [2], `CCCCCN(CCCCC)C(=O)Nc1ccc(C)cc1C` returned an LS of 49%. The midpoint of inhibition in test [21], the IC50, lay at 0.952 µM. For the same molecule, the inhibition in test [22] amounted to 90%. In test [4], this molecule displayed an SS of 82%.
In the case of `CCCCCCN(CCCCCC)C(=O)Nc1ccc(C)cc1C`, the LS in [2] worked out at 36%. In test [3], the inhibition was 95%. The SS in [4] amounted to 59%. Also, the midpoint of inhibition in test [5], the IC50, lay at 0.331 µM.
For the molecule `CCCCN(CCCC)C(=O)Nc1cccc(Cl)c1`, in test [8], the 50% inhibitory concentration (IC50) was 9.65 µM. The molecule also showed an LS in [2] of 100%. The same molecule displayed an inhibition in test [14] of 88%. In addition, the SS in [4] came to 105%.
On the same counts, the results for `CCCCN(Cc1ccc2c(c1)OCO2)C(=O)Nc1ccc(C)cc1C` are 5.67 µM, 46%, 88% and 64%.
Taken in the same sequence, the figures for `O=C(Nc1cccc(Br)c1)N(Cc1ccccc1)Cc1ccccc1` were 5.77 µM, 86%, 92% and 92%.
For `CCCCCCCN(Cc1ccco1)C(=O)Nc1cc(C)c(C)cc1C`, the LS in test [2] was 38%. Further, the inhibition in [23] came out at 94%. The molecule further showed an SS in test [4] of 44%.
The molecule `CCCCCCCCCCN(CCCCCCCCCC)C(=O)Nc1ccc(C)cc1C` had an LS in [2] of 66%. In test [3], this molecule displayed an inhibition of 64%. Further, the SS in test [4] was determined as 71%. Further, half-maximal inhibition in test [5] (IC50) required 0.63 µM.
Taken in the same sequence, the figures for `Cc1cc(C)c(NC(=O)N(Cc2ccccc2)Cc2ccccc2)cc1C` were 20%, 69%, 47% and 0.446 µM.
